Measurements gathered from unrelated publications.
Protocols differ between the studies behind these lines. Values after ≈ are worked out from the molar mass of the structure shown.
Organism: Candida albicans

Structure (SMILES)	test	test system	conditions	quantity	result
C[C@@H]1[C@H](O)[C@@H](C)/C=C/C=C/C=C/C=C/C=C/C=C/C=C/[C@H](O[C@@H]2O[C@H](C)[C@@H](O)[C@H](N)[C@@H]2O)C[C@@H]2O[C@](O)(C[C@@H](O)C[C@@H](O)[C@H](O)CC[C@@H](O)C[C@@H](O)CC(=O)O[C@H]1C)C[C@H](O)[C@H]2C(=O)O	microbial growth, broth dilution			MIC90	0.84 µM (≈ 0.776 µg/mL)
Nc1nn2c(-c3ccc(Cl)cc3Cl)cc(-c3ccc(OCc4ccccc4)cc3)nc2c1N=Nc1ccc(F)cc1	microbial killing, broth dilution	ATCC10231		MFC	125 mg/L (≈ 214 µM)
COc1cc(C=NNC(=O)CSc2nc3c(C)cccc3c(=O)n2-c2ccccc2)ccc1OS(C)(=O)=O	microbial growth, well diffusion		20 µg/mL	inhibition zone	3 mm
C[C@@H]1[C@H](O)[C@@H](C)/C=C/C=C/C=C/C=C/C=C/C=C/C=C/[C@H](O[C@@H]2O[C@H](C)[C@@H](O)[C@H](N)[C@@H]2O)C[C@@H]2O[C@](O)(C[C@@H](O)C[C@@H](O)[C@H](O)CC[C@@H](O)C[C@@H](O)CC(=O)O[C@H]1C)C[C@H](O)[C@H]2C(=O)O	microbial growth, broth dilution	SP3876	48 h	MIC	< 0.25 µM
C=CC(=O)ON=C1C=CC(=C(C#N)c2ccccc2)C=C1	microbial killing, broth dilution	ATCC10231	48 h	MFC	4 mg/L (≈ 14.5 µM)
CS(=O)(=O)Oc1ccc(C=NNC(=O)CSc2nc3ccc(Cl)cc3c(=O)n2-c2ccccc2)cc1	microbial growth, well diffusion		20 µg/mL	inhibition zone	2 mm
CC(=O)N1CCN(c2ccc(OCC3COC(Cn4ccnc4)(c4ccc(Cl)cc4Cl)O3)cc2)CC1 (stereo not shown)	microbial growth, broth dilution	17546	48 h	MIC	1 µM (≈ 0.531 µg/mL)
Cc1ccc(N=Nc2c(N)nn3c(-c4ccc(Cl)cc4Cl)cc(-c4ccc(OCc5ccccc5)cc4)nc23)cc1	microbial killing, broth dilution	ATCC10231		MFC	62.5 mg/L (≈ 108 µM)
OC(Cn1cncn1)(Cn1cncn1)c1ccc(F)cc1F	microbial growth, broth dilution	CGMCC2	48 h	MIC	4 µM (≈ 1.23 µg/mL)
CCS(=O)(=O)Oc1ccc(C=NNC(=O)CSc2nc3ccc(Cl)cc3c(=O)n2-c2ccccc2)cc1	microbial growth, well diffusion		20 µg/mL	inhibition zone	3 mm
CC(=O)N1CCN(c2ccc(OCC3COC(Cn4ccnc4)(c4ccc(Cl)cc4Cl)O3)cc2)CC1 (stereo not shown)	microbial growth, well diffusion	MTCC227	1000 µg/mL, 18 h	inhibition zone	24 mm
CC(=O)N1CCN(c2ccc(OCC3COC(Cn4ccnc4)(c4ccc(Cl)cc4Cl)O3)cc2)CC1 (stereo not shown)	microbial killing, broth dilution	ATCC10231		MFC	31.3 mg/L (≈ 58.9 µM)
CCCS(=O)(=O)Oc1ccc(C=NNC(=O)CSc2nc3c(C)cccc3c(=O)n2-c2ccccc2)cc1OC	microbial growth, well diffusion		20 µg/mL	inhibition zone	4 mm
N#CC(=C1C=CC(=NOC(=O)OCc2ccccc2)C=C1)c1ccccc1	microbial killing, broth dilution	ATCC10231	48 h	MFC	256 mg/L (≈ 718 µM)
CCS(=O)(=O)Oc1ccc(C=NNC(=O)CSc2nc3c(C)cccc3c(=O)n2-c2ccccc2)cc1	microbial growth, well diffusion		20 µg/mL	inhibition zone	3 mm
Cc1ccc(-c2cc(-c3ccc(OCc4ccccc4)cc3)nc3c(N=Nc4ccc(F)cc4)c(N)nn23)cc1	microbial killing, broth dilution	ATCC10231		MFC	125 mg/L (≈ 236 µM)
C#CCOC(=O)ON=C1C=CC(=C(C#N)c2ccccc2)C=C1	microbial killing, broth dilution	ATCC10231	48 h	MFC	8 mg/L (≈ 26.3 µM)
Cc1ccc(N=Nc2c(N)nn3c(-c4ccc(C)cc4)cc(-c4ccc(OCc5ccccc5)cc4)nc23)cc1	microbial killing, broth dilution	ATCC10231		MFC	125 mg/L (≈ 238 µM)
C[C@@H]1[C@H](O)[C@@H](C)/C=C/C=C/C=C/C=C/C=C/C=C/C=C/[C@H](O[C@@H]2O[C@H](C)[C@@H](O)[C@H](N)[C@@H]2O)C[C@@H]2O[C@](O)(C[C@@H](O)C[C@@H](O)[C@H](O)CC[C@@H](O)C[C@@H](O)CC(=O)O[C@H]1C)C[C@H](O)[C@H]2C(=O)O	microbial growth, well diffusion		20 µg/mL	inhibition zone	4 mm
